Source: PubChem BioAssay (Johns Hopkins Ion Channel Center)
KCNK3 block: human KCNK3 channel inhibition, primary screen. 340,000 compounds, 0.84% hits. B-score at 10 µM. CHO-KCNK3 thallium flux, FluxOR fluorescence; stronger effect = lower value. AID 602410. O14649;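 active means B-score under library mean minus 4 SD, starting fluorescence ratio at most library mean plus 5 SD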;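 further: more negative B-score means stronger inhibition of thallium flux through KCNK3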
hERG protect: compounds protecting human hERG from proarrhythmic drug block | activation (rescue from dofetilide block), less the hit threshold, % at 10 µM | Q12809 | AID 1511 | CHO-hERG, FluxOR thallium flux, dofetilide IC70 present | 310,000 compounds, 0.51% hits;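 active means activation above the mean of controls blocked by dofetilide plus 5 SD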;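 further: thallium influx through hERG after potassium depolarization seen as dye fluorescence rise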
KCNQ1 act: potentiates or activates the human KCNQ1 potassium channel. P51787. CHO-K1 KCNQ1, thallium flux FluxOR fluorescence; stronger effect = higher value. B-score at 10 µM. 310,000 compounds, 0.35% hits. AID 2648;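 active means fluorescence ratio B-score, a plate-corrected score, at least three library SD, with initial intensity B-score within 5 SD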
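Assay system: stable KCNQ1 CHO-K1 line; medium: assay buffer, equal DMSO in all wells; timing: 90 min dye loading and 20 min compound exposure, both at room temperature; technique: kinetic FluxOR thallium fluorescence, 10-s 1-Hz baseline, 110-s post-stimulus read; read-out basis: B score of baseline-normalized fluorescence ratio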
KCNK9 inh-1: human KCNK9 channel inhibition | Q9NPC2 | HEK293 KCNK9, FluxOR thallium flux fluorescence; stronger effect = lower value | B-score at 10 µM | 310,000 compounds, 1.2% hits | AID 488922;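 active means ratio B-score over 3 SD below the library mean, with starting fluorescence within 5 SD of its mean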;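 further: negative B-score means less thallium flux so channel inhibition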
Kir21 block: blocks the mouse Kir2.1 inward-rectifier potassium channel | AID 1672 | HEK293-Kir2.1, FluxOR thallium flux fluorescence; stronger effect = lower value | B-score at 10 µM | 310,000 compounds, 0.85% hits;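 active means fluorescence ratio B-score at or below minus 3 SD of library scores, with starting-brightness B-score within 2 SD, cut at about -4.2 in these data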;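 further: channel flux triggered by added potassium and thallium sulfate stimulus; B-score of peak minus minimum fluorescence over baseline after thallium stimulus; more negative B-score means stronger Kir2.1 block with less thallium influx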
KCNQ1 block: human KCNQ1 channel inhibition | B-score at 10 µM | AID 2642 | 310,000 compounds, 1.3% hits | P51787 | CHO-K1 KCNQ1, FluxOR thallium flux fluorescence; stronger effect = higher value;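 active means compounds whose thallium flux B-score, printed positive for inhibition, exceeds three library SD while starting fluorescence stays within three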;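 further: channel opened by potassium depolarization with thallium stimulus after 20 min compound exposure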
hERG ctr: hERG (human) inhibition as Kir2.1 counter-screen; 320 compounds, 20% hits; inhibition, % at 10 µM; shares compounds with Kir21 block; hERG-expressing cells, thallium flux;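 further: host cells are CHO cells stably expressing hERG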
KCNK9 inh-2: tests whether Kir2.1 inhibitors also affect human KCNK9 | shares compounds with Kir21 block | KCNK9-expressing cells, ion flux inhibition | inhibition, % at 10 µM | 320 compounds, 5% hits
Kir21 ephys inh: blocks mouse Kir2.1 current in automated electrophysiology. shares compounds with Kir21 block. Kir2.1 cells, automated patch-clamp current inhibition. inhibition, % at 25 µM. 320 compounds, 71% hits
KCNQ1 block val: confirmation of human KCNQ1 potassium channel inhibitors; shares compounds with KCNQ1 block; KCNQ1 cell line, FluxOR thallium flux fluorescence; inhibition, % at 10 µM; 1,600 compounds, 93% hits; AID 588353;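 active means primary screen active, with duplicate mean exceeding buffer control mean plus 3 SD of buffer wells, cut at about 28% in these data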
CHO Tl flux: counter-screen for KCNQ1 inhibitors: effect in parental CHO cells | parental CHO-K1, FluxOR thallium flux fluorescence ratio; stronger effect = lower value; zero means no signal rise above baseline | 1,600 compounds, 21% hits | fluorescence ratio (Tl flux) at 10 µM | shares compounds with KCNQ1 block;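 active means mean of duplicate thallium-flux fluorescence ratios in parental host cells more than 5 SD below the buffer control mean, cut at about 0.38 in these data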;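 further: ratio is peak minus minimum fluorescence divided by baseline fluorescence; actives read low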
KCNQ1 APC inh: human KCNQ1 inhibition validated by electrophysiology; AID 624120; KCNQ1-CHO cells, automated patch clamp current; 490 compounds, 20% hits; shares compounds with KCNQ1 block; calls only at 10 µM;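 active means KCNQ1 current drop exceeding 3 SD of negative control wells, seen in both duplicate runs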;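 further: steady state current during a 2 s step from -80 to +40 mV; negative values mean current inhibition and positive values mean potentiation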
KCNQ2 spec: selectivity of KCNQ1 inhibitors: inhibition of rat KCNQ2 channel. shares compounds with KCNQ1 block. KCNQ2 cells, FluxOR thallium flux fluorescence. inhibition, % at 10 µM. 1,600 compounds, 71% hits;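 active means mean percent inhibition of the KCNQ2 thallium signal more than 5 SD above the buffer-only control wells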;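 further: KCNQ2 expressed in CHO cells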
KCNQ1 KCNE1 spec: selectivity of KCNQ1 inhibitors: inhibition of human KCNQ1/KCNE1 channel | shares compounds with KCNQ1 block | KCNQ1/KCNE1 cells, FluxOR thallium flux fluorescence | inhibition, % at 10 µM | 1,600 compounds, 77% hits;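 active means mean percent inhibition of duplicate wells above the buffer-only control mean plus 3 SD of those controls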
Target sequence (P51787 whole entry, looked up): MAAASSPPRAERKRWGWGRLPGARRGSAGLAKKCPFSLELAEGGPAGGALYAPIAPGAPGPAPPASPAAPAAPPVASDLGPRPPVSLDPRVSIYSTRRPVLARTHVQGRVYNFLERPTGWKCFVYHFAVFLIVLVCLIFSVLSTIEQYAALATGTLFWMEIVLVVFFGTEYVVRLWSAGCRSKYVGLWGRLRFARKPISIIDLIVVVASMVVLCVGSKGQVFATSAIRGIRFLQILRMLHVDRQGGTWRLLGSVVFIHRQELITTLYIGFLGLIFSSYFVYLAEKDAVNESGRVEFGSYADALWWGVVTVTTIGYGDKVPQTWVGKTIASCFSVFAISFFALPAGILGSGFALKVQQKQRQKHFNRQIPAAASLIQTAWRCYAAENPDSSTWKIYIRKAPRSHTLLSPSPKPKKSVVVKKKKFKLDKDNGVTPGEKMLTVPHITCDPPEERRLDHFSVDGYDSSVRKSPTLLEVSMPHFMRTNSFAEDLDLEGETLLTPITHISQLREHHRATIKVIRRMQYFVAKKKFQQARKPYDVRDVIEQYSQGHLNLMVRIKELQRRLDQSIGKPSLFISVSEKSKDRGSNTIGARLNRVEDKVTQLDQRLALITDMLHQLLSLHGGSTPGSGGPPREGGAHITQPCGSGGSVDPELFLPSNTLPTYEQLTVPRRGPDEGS
Hits are given with their value; i = inactive; nt = no result shown. The list is not random: actives were taken first. Their share in the collection is about 3.8%. Unless noted, how the calls were made is not given here.

SMILES | KCNK3 block | hERG protect | KCNQ1 act | KCNK9 inh-1 | Kir21 block | KCNQ1 block | others
CCCCCn1c(=O)c(C(=O)Nc2ccccc2S(N)(=O)=O)c(O)c2ccccc21 | i | i | i | i | i | 9 | KCNQ1 block val=75.0;CHO Tl flux=i;KCNQ2 spec=i;KCNQ1 KCNE1 spec=i
CCCCc1ccc(NC2=NCCCS2)cc1 | i | i | i | i | -4.9 | i
CCCCOCCCn1c(N)c(C(=O)OC(C)COC)c2nc3ccccc3nc21 (configuration not stated) | -11 | i | i | i | i | i
CCCCn1c(=O)c(C(=O)Nc2ccccc2S(N)(=O)=O)c(O)c2ccccc21 | i | i | i | i | i | i
CCCCCCCn1c(=O)c(C(=O)Nc2cnccn2)c(O)c2ccccc21 | i | i | i | i | i | i
Clc1ccc(CSC(Cn2ccnc2)c2ccc(Cl)cc2Cl)cc1 (configuration not stated) | i | i | i | i | i | 6
CCOC(=O)C(O)(c1ccc(NC(=O)c2ccc(Cl)c(Cl)c2)cc1)C(F)(F)F (configuration not stated) | i | i | i | i | i | 6 | KCNQ1 block val=123.0;CHO Tl flux=i;KCNQ1 APC inh=i;KCNQ2 spec=93.0%;KCNQ1 KCNE1 spec=144.5%
CCOc1ccc(-n2c(O)c(/C=C3\C=Nc4ccccc43)c(=O)[nH]c2=O)cc1 | i | i | i | i | i | 9
Oc1ccccc1C1NCc2ccccc2-n2cccc21 (configuration not stated) | i | i | i | i | -4.5 | i
COc1cccc(C(=O)C2CN(C)CC2c2ccc(Cl)cc2)c1 (configuration not stated) | i | i | i | i | -7.11 | i | hERG ctr=46.0%;KCNK9 inh-2=i;Kir21 ephys inh=25.2%
O=C1NC(=O)C2(CCCC2)C(=O)N1 | i | nt | nt | nt | nt | nt
CN[C@H]1C[C@H]2O[C@@](C)([C@H]1OC)n1c3ccccc3c3c4c(c5c6ccccc6n2c5c31)C(=O)NC4 | nt | i | 18 | i | i | i
CN1CCN(CC#CCOc2ccc(Cl)cc2)CC1 | i | 9.8 | i | i | i | i
CC1CCN(C(CC(=O)c2ccccc2)C(=O)c2ccccc2)CC1 (configuration not stated) | -9.1 | nt | nt | nt | nt | nt
C/C(=N\N(C)c1ccccc1)c1c(O)[nH]c(=O)[nH]c1=O | i | i | i | i | i | i
CCC/C=C(\CCC)C(NP(=O)(c1ccccc1)c1ccccc1)c1ccccc1 (configuration not stated) | nt | i | i | i | i | i
Cc1sc2c(c1C)C(c1ccc(C(C)(C)C)cc1)=NCC(=O)N2CC(=O)Nc1nccs1 | i | i | i | i | i | 6 | KCNQ1 block val=83.5;CHO Tl flux=i;KCNQ2 spec=i;KCNQ1 KCNE1 spec=94.0%
CC/C(=N\N1CCCCCC1)c1c(O)n(-c2ccccc2C)c(=O)[nH]c1=O | i | i | i | i | i | i
Cc1ccc(CN2CCN(Cc3ccccc3F)CC2)cc1 | i | i | i | i | -11 | i | hERG ctr=i;KCNK9 inh-2=i;Kir21 ephys inh=58%
CCCCCn1c(=O)c(C(=O)Nc2cnccn2)c(O)c2ccccc21 | -10.1 | i | i | i | i | 8 | KCNQ1 block val=78.5;CHO Tl flux=i;KCNQ2 spec=i;KCNQ1 KCNE1 spec=68.0%
CNc1cc(Cl)c2nonc2c1[N+](=O)[O-] | i | i | i | i | -6.57 | 10
C/C(=N\NC(=O)c1ccccc1Cl)c1c(O)n(C2CCCCC2)c(=O)[nH]c1=O | i | i | i | i | i | i
O=S(=O)(NC1CCCCC1)OCC(Cl)(Cl)Cl | i | i | i | i | i | i
COc1cc(OC)c(OC)cc1CNC(C)C(O)c1ccccc1 (configuration not stated) | i | i | i | i | i | i
CCCOC(=O)c1ccc(-[n+]2c(-c3ccccc3)cc(-c3ccccc3)cc2-c2ccccc2)cc1 | i | i | i | -7.7 | -11.4 | 12
SMILES | KCNK3 block | hERG protect | KCNQ1 act | KCNK9 inh-1 | Kir21 block | KCNQ1 block | others
CCc1ccc(CNCCc2c[nH]c3ccccc23)cc1 | i | i | i | i | -15 | i | hERG ctr=53%;KCNK9 inh-2=i;Kir21 ephys inh=60%
COc1ccc(-n2nc(C(=O)NCC(=O)N3CCC4(CC3)OCCO4)c3ccccc3c2=O)c(OC)c1 | i | i | i | i | i | i
CC(NCc1cccc(Cl)c1Cl)C(O)c1ccccc1 (configuration not stated) | i | i | i | i | -16 | i
CCOP(=O)(C#CC(C)(C)C)C(O)(c1ccccc1)C(F)(F)F (configuration not stated) | i | i | i | i | -4.3 | i
Cc1cc([N+](=O)[O-])c(Cl)cc1NC(=O)C(C)C | i | i | i | i | i | i
CN1CCN(Cc2ccc3ccccc3c2)CC1 | i | i | i | i | i | i
O=P(NC1CCCCC1)(Oc1ccccc1)Oc1ccccc1 | i | nt | nt | nt | nt | nt
COc1ccc(CCNCc2ccccc2)cc1 | i | i | i | i | i | i
O=C1CC(c2ccccc2)CN1 (configuration not stated) | i | i | i | i | i | i
CCc1cc(=O)[nH]c(SCCCF)n1 | i | i | i | i | i | i
CCCCCSc1cc(OC)c(CCN(C)C)cc1OC | i | i | i | i | -6.3 | i | hERG ctr=57%;KCNK9 inh-2=i;Kir21 ephys inh=56%
CC(C)CNC(=O)/C=C/C=C/CCCCCC/C=C/c1ccc2c(c1)OCO2 | -9.42 | nt | nt | nt | nt | nt
Cc1nc2ccccc2c(=O)n1-c1ccncc1 | i | i | i | i | i | i
CCCCn1c(O)c(C(=O)/C=C/c2ccc3c(c2)OCO3)c(=O)[nH]c1=O | i | i | i | i | i | i
CC(=O)c1ccc(NC2=NCCCS2)cc1 | i | i | i | i | i | i
CCCCCSc1cc(OC)c(CCN)cc1OC | i | i | i | i | -6.23 | 6 | hERG ctr=i;KCNK9 inh-2=i;Kir21 ephys inh=26.1%
